# Results from ChEMBL document CHEMBL4610001 (J Med Chem, 2020).
# Activity calls are given as the source filed them. The rule behind the calls is not given here.
# What was measured:
# [1] = biological target: T1, Lysophosphatidic acid receptor 1 (Homo sapiens, UniProt Q92633); assay: Agonist activity at LPA1 receptor (unknown origin) stably expressed in rat RH7777 cells assessed as increase in intracellular calcium level at 10 uM by Fluo-4 NW dye based fluorescence assay; type: functional, cell-based
# How it was run: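 LPA1-stably transfected RH7777 hepatoma cells on poly-D-lysine, 50000 cells/well, cultured overnight. Loaded with Fluo-4 NW plus […] for 30 min at 37°C, then 30 min at rt. Compound added at 120 s of a 240 s read (ex 494/em 525 nm). Response taken as maximum minus baseline, relative to the 10 μM LPA control; ionomycin 10 μM also included. Run in triplicate.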
# [2] = biological target: T1, Lysophosphatidic acid receptor 1; assay: Agonist activity at recombinant human full-length LPA1 receptor expressed in dhfr- deficient CHO cells assessed as increase in intracellular calcium flux measured for 1 min by fluo-3AM dye based FLIPR assay; type: functional, cell-based
# [3] = biological target: T1, Lysophosphatidic acid receptor 1; assay: Agonist activity at LPA1 receptor (unknown origin) stably expressed in rat RH7777 cells assessed as increase in intracellular calcium level by Fluo-4 NW dye based fluorescence assay; type: functional, cell-based
# [4] = Stability of the compound in PBS at pH 7.4 assessed as parent compound remaining incubated up to 8 hrs by HPLC-MS; type: physicochemical; details: read-out: Stability
# How it was run: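 Compound from a 25 mM DMSO stock was diluted into PBS pH 7.4 and kept at rt. Parent compound remaining at each time point was measured by HPLC-MS in SIM mode, with peak area normalised to an internal standard.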
# [5] = Stability of the compound in culture medium assessed as parent compound remaining incubated for up to 8 hrs by HPLC-MS; type: physicochemical; details: read-out: Stability
# How it was run: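 Compound from a 50 mM DMSO stock was added to culture medium pre-warmed to 37°C and incubated at 37°C. Aliquots were quenched in cold acetonitrile, iced 10 min and centrifuged. Supernatants were analysed by HPLC-MS in SIM mode, with peak area normalised to an internal standard.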
# [6] = biological target: Lysophosphatidic acid receptor 1 (Rattus norvegicus) (UniProt P61794); assay: Agonist activity at LPA1 receptors in Wistar rat DRG neurons assessed as increase in calcium influx at 500 nM measured after 10 secs in presence of capsaicin by Fluo-4 NW dye based inverted microscopic method; type: functional
# [7] = biological target: Lysophosphatidic acid receptor 1 (Rattus norvegicus) (UniProt P61794); assay: Induction of LPA1 receptor desensitization in Wistar rat DRG neurons assessed as reduction in calcium influx at 10 uM treated twice after 10 secs in presence of capsaicin by Fluo-4 NW dye based inverted microscopic method; type: functional
# How it was run: (§1)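 DRG neurons from 3–5-day-old Wistar rats were collagenase-digested and cultured 48 h with NGF. Cells loaded with 5 μM Fluo-4AM and 0.02% pluronic in HEPES-buffered HBSS pH 7.4 for 1 h at 37°C, then perfused at rt. Compound given at 10 μM final (from 10 mM DMSO stock) as 10 s pulses. Capsaicin and 40 mM KCl (10 s, viability) also applied. Signal is peak minus baseline fluorescence; a response is >20% over baseline.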
# [8] = biological target: Lysophosphatidic acid receptor 1 (Rattus norvegicus) (UniProt P61794); assay: Induction of LPA1 receptor desensitization in Wistar rat DRG neurons assessed as reduction in neuronal activity at 10 uM treated for 15 secs twice with 4 mins interval in presence of capsaicin by microelectrode Array
# How it was run: (§2)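 Neonatal Wistar rat DRG neurons, cultured 48 h on poly-L-lysine/laminin-coated 60-electrode MEA chips. Compound perfused at 10 μM final for 15 s at 2 mL/min. Extracellular activity recorded at 25 kHz; output is mean spike frequency.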
# [9] = biological target: T1, Lysophosphatidic acid receptor 1; assay: Binding affinity to LPA1 receptor (unknown origin) by cell-based backscattering interferometry
# [10] = biological target: Lysophosphatidic acid receptor 1 (Rattus norvegicus) (UniProt P61794); assay: Agonist activity at LPA1 receptors in Wistar rat DRG neurons assessed as increase in calcium influx at 10 uM measured after 10 secs in presence of capsaicin by Fluo-4 NW dye based inverted microscopic method; type: functional; how it was run: as §1
# [11] = biological target: Lysophosphatidic acid receptor 1 (Rattus norvegicus) (UniProt P61794); assay: Agonist activity at LPA1 receptors in Wistar rat DRG neurons assessed as increase in neuronal activity at 10 uM incubated for 15 secs in presence of capsazepine by Microelectrode Array; how it was run: as §2
# [12] = biological target: Lysophosphatidic acid receptor 1 (Rattus norvegicus) (UniProt P61794); assay: Agonist activity at LPA1 receptors in Wistar rat DRG neurons assessed as increase in neuronal activity at 10 uM incubated for 15 secs in presence of capsaicin by Microelectrode Array; how it was run: as §2
# [13] = biological target: Lysophosphatidic acid receptor 1 (Rattus norvegicus) (UniProt P61794); assay: Induction of LPA1 receptor desensitization in Wistar rat DRG neurons assessed as reduction in neuronal activity at 10 uM treated for 15 secs twice with 4 mins interval in presence of capsazepine by microelectrode Array; how it was run: as §2
# T1 sequence (Q92633 whole entry): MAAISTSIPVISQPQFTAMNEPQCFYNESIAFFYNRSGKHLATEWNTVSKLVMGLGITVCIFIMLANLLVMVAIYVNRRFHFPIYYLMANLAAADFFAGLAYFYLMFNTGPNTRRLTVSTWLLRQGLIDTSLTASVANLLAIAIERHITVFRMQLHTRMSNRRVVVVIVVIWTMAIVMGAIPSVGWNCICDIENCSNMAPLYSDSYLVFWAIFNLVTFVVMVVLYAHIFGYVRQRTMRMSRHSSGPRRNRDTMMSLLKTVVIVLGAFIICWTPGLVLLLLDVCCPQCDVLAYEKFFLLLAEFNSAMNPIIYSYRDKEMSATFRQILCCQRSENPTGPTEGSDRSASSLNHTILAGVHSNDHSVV
# Chain of Lysophosphatidic acid receptor 1 (Rattus norvegicus) (P61794 whole entry, the tested form may be a part): as the sequence (Q92633 whole entry) above, with I4A, I8S, P22Q, H40Y, I61V, E193D, N194H, I269V, S331N, T335N counted along it
SMILES,Activity [1],also measured
CCCCCCCC/C=C\CCCCCCCC(=O)OC[C@@H]1CC(C(=O)O)C(=O)O1 (stereo partly drawn),inactive,
O=C(CCCCCCCc1ccccc1)OC[C@@H](O)COP(=O)(O)O,inactive,
CCCCCCCC/C=C\CCCCCCCC(=O)OCCCC(F)(C(=O)O)C(=O)O,inactive,
O=C(CCCCCCCCCCc1ccccc1)O[C@H](CBr)COP(=O)(O)O,inactive,
CCCCCCCC/C=C\CCCCCCCC(=O)NC[C@H](CC(F)(C(=O)O)C(=O)O)OC,inactive,
O=C(CCCCCCCCCc1ccccc1)OC[C@@H]1CC(F)(C(=O)O)C(=O)O1 (stereo partly drawn),inactive,
CCCCCCCC/C=C\CCCCCCCC(=O)OC[C@@H](O)COCC(=O)O,inactive,
CCCCCCCC/C=C\CCCCCCCC(=O)OCCCC(C(=O)O)C(=O)O,inactive,
CCCCCC/C=C\CCCCCCCC(=O)O[C@H](CBr)COP(=O)(O)O,inactive,
O=C(CCCCCCc1ccccc1)OC[C@@H](O)COP(=O)(O)O,inactive,
CC1CCC2(C)c3[nH]c4ccccc4c3CCN2C1 (stereo not drawn),,EC50 [2]: 3.6 µM
O=C(CCCCCCc1ccc(-c2ccccc2)cc1)OC[C@@H](O)COP(=O)(O)O,inactive,
CCCCCCCC/C=C\CCCCCCCC(=O)O[C@H](CBr)COP(=O)(O)O,,EC50 [3]: 3.2 µM
CCCCCC/C=C\CCCCCCCC(=O)OC[C@@H]1C[C@@](F)(C(=O)O)C(=O)O1,inactive,
O=C(CCCCCCCCCc1ccccc1)O[C@H](CBr)COP(=O)(O)O,,remaining at 8 h [4]: > 85%; remaining at 8 h [5]: > 85%
CCCCCCCCCC/C=C\CCCCCCCC(=O)OC[C@@H](O)COP(=O)(O)O,inactive,
O=C(CCCCCCCCc1ccccc1)O[C@H](CBr)COP(=O)(O)O,inactive,
COc1cc(CNC(=O)CCCC/C=C/C(C)C)ccc1O,,Activity [6]: Active
CCCCCC/C=C\CCCCCCCC(=O)OC[C@@H]1C[C@](F)(C(=O)O)C(=O)O1,inactive,
CCCCCCCC/C=C\CCCCCCCC(=O)OC[C@@H](O)COP(=O)(O)O [LYSOPHOSPHATIDIC ACID],,Activity [7]: Active; Activity [8]: Active; Kd [9]: 0.0056 µM; EC50 [3]: 0.83 µM; Activity [10]: Active; Activity [11]: Active; Activity [12]: Active; Activity [13]: Active
CCCCCCCC/C=C\CCCCCCCC(=O)OC[C@@H](O)COc1ccc(B(O)O)cc1,inactive,
CCCCCCCC/C=C\CCCCCCCC(=O)OC[C@@H](O)Cc1nnn[nH]1,inactive,
O=C(CCCCCCCCCCCCCCc1ccccc1)OC[C@@H](O)COP(=O)(O)O,inactive,
O=C(CCCCCCCCCCCCc1ccc(-c2ccccc2)cc1)OC[C@@H](O)COP(=O)(O)O,,EC50 [3]: 19 µM
CO[C@H](COC(=O)CCCCCCCCCc1ccccc1)CC(F)(C(=O)O)C(=O)O,inactive,
